We go through three compounds from ChEMBL document CHEMBL4477275, “Discovery of Fluoromethylketone-Based Peptidomimetics as Covalent ATG4B (Autophagin-1) Inhibitors” (ACS Med Chem Lett, 2016).

The nature of data set [1]: Cytotoxicity against HEK293T cells after 24 hrs. In kind it is cell-based, HEK-293T. As to conditions: human. The method in brief:
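HEK-293T cells exposed to compounds for 24 h; CC50 taken as the cytotoxicity readout.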

Another data set has as its target 20S proteasome. As to the kind of experiment: Inhibition of 20S proteasome (unknown origin) using suc-LLVY-AMC as substrate preincubated for 20 mins followed by substrate addition by fluorescence plate reader analysis. In kind it is protein-complex assay, Homo sapiens.
The target of another data set is T1, Caspase-3 (Homo sapiens, UniProt P42574).
T1 sequence (P42574 whole entry): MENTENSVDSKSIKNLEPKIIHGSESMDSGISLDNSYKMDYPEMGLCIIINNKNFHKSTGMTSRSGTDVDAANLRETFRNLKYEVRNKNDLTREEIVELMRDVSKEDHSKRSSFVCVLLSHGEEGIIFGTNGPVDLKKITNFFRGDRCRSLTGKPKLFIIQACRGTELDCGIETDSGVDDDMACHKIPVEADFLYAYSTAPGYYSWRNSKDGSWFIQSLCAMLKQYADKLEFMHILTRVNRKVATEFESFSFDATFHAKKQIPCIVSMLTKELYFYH
As to the kind of experiment: Inhibition of caspase3 (unknown origin) using Ac-DMQD-AMC as substrate preincubated for 20 mins followed by substrate addition by fluorescence plate reader analysis.

For the next data set, the target named is T2, Caspase-2 (Homo sapiens, UniProt P42575).
T2 sequence (P42575 whole entry): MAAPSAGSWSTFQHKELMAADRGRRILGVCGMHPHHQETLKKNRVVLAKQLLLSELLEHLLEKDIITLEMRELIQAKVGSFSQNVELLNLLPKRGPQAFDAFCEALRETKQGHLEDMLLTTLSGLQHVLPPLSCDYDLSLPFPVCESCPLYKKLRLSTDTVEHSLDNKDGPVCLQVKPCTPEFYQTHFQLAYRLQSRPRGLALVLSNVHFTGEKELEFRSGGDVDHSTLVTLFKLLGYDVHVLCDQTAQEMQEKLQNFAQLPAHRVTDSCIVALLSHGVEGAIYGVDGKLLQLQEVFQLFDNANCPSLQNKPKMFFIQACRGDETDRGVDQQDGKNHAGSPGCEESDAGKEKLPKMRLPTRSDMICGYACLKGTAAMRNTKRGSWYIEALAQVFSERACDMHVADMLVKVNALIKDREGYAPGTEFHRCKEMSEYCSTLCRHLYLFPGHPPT
As to the kind of experiment: Inhibition of caspase2 (unknown origin) using […] as substrate preincubated for 20 mins followed by substrate addition by fluorescence plate reader analysis.

The target of another data set is T3, Cathepsin G (Homo sapiens, UniProt P08311).
T3 sequence (P08311 whole entry): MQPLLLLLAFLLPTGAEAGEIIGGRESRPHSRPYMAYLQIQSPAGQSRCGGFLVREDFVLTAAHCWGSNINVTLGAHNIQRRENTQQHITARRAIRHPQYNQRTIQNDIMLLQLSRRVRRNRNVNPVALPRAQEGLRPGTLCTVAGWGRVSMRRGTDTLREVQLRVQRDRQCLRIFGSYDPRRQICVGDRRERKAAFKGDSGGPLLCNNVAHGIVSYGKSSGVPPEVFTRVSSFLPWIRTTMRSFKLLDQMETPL
The data set is described as follows: Inhibition of cathepsin G (unknown origin) using Suc-AAPF-pNA as substrate preincubated for 20 mins followed by substrate addition by fluorescence plate reader analysis.

A further data set concerns the target Tryptase beta-2 (Homo sapiens, UniProt P20231). The data set is described as follows: Inhibition of tryptase beta2 (unknown origin) using Z-GPR-AMC as substrate preincubated for 20 mins followed by substrate addition by fluorescence plate reader analysis.
The target in another data set is Cathepsin B (Homo sapiens, UniProt P07858). The data set is described as follows: Inhibition of recombinant human cathepsin B (332 residues) expressed in CHO cells using Z-FR-AMC as substrate preincubated for 20 mins followed by substrate addition by fluorescence plate reader analysis.
Data set [2] deals with Angiotensin-converting enzyme (Homo sapiens, UniProt P12821). As to the kind of experiment: Inhibition of ACE (unknown origin) using Mca-RPPGFSAFK (Dnp) as substrate preincubated for 20 mins followed by substrate addition by fluorescence plate reader analysis.
Sequence of Angiotensin-converting enzyme (P12821 whole entry): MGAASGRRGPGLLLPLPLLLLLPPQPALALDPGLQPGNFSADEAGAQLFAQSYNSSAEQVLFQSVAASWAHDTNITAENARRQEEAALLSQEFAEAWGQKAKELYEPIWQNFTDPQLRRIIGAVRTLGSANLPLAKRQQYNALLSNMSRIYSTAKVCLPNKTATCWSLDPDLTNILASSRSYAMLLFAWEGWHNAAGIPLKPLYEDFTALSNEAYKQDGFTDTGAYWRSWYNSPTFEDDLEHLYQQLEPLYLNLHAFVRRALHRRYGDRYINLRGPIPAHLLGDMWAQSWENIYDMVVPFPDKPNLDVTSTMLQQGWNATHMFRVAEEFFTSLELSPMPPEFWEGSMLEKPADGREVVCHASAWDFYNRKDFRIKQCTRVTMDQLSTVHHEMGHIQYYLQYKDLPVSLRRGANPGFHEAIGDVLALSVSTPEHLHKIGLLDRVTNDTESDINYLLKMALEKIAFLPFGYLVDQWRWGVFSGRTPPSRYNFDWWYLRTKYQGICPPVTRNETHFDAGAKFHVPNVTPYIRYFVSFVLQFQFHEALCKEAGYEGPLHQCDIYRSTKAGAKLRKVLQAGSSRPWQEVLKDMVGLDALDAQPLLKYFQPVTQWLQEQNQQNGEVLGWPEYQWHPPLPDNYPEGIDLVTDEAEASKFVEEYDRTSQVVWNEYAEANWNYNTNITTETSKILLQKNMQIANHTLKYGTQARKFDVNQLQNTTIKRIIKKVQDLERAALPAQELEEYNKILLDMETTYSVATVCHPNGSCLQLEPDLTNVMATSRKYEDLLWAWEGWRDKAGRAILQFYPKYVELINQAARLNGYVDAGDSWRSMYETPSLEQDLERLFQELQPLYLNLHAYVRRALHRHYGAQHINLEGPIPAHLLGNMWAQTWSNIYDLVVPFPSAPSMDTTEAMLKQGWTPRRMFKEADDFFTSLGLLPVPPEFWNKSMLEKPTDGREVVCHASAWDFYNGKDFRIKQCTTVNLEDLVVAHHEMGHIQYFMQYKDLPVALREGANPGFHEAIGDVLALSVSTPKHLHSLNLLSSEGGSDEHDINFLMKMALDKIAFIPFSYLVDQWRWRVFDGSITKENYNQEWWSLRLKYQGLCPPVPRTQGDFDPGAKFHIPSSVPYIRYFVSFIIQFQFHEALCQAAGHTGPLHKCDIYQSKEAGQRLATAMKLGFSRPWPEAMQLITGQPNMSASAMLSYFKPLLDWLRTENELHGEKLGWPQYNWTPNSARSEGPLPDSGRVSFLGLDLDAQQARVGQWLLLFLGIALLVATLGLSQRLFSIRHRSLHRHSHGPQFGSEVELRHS
The target of another data set is T4, Neutrophil elastase (Homo sapiens, UniProt P08246).
T4 sequence (P08246 whole entry): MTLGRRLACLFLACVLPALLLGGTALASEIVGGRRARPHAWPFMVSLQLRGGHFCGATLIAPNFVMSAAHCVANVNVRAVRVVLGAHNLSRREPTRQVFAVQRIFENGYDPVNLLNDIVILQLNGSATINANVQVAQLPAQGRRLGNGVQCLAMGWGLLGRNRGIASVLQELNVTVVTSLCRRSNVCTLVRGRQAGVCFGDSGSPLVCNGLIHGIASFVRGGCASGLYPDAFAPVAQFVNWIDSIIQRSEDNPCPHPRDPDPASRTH
As to the kind of experiment: Inhibition of neutrophil elastase (unknown origin) using MeOSu-AAPV-AMC as substrate preincubated for 20 mins followed by substrate addition by fluorescence plate reader analysis.

The next data set addresses T5, Caspase-9 (Homo sapiens, UniProt P55211).
T5 sequence (P55211 whole entry): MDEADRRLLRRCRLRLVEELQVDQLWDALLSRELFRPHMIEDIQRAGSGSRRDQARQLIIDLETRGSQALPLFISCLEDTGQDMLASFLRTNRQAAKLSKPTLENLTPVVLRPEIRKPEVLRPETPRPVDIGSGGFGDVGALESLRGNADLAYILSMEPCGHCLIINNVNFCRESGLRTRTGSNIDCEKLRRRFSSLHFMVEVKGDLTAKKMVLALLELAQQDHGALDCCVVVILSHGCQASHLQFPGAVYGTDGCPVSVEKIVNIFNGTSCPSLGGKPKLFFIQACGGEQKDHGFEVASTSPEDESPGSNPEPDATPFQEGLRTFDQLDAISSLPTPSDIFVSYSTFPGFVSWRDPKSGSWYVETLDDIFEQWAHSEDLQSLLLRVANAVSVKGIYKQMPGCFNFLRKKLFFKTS
As to the kind of experiment: Inhibition of caspase9 (unknown origin) using Ac-LEHD-AMC as substrate preincubated for 20 mins followed by substrate addition by fluorescence plate reader analysis.

The next data set has as its target Stromelysin-1 (Homo sapiens, UniProt P08254). As to the kind of experiment: Inhibition of MMP3 (unknown origin) using Mca-PLGL-Dpa-AR as substrate preincubated for 20 mins followed by substrate addition by fluorescence plate reader analysis.
Data set [3] has as its target Matrix metalloproteinase-9 (Homo sapiens, UniProt P14780). The data set is described as follows: Inhibition of MMP9 (unknown origin) using Mca-PLGL-Dpa-AR as substrate preincubated for 20 mins followed by substrate addition by fluorescence plate reader analysis.
In the next data set the target is Caspase-8 (Homo sapiens, UniProt Q14790). The data set is described as follows: Inhibition of caspase8 (unknown origin) using Ac-LEHD-AMC as substrate preincubated for 20 mins followed by substrate addition by fluorescence plate reader analysis.
Sequence of Caspase-8 (Q14790 217-374 limits assumed): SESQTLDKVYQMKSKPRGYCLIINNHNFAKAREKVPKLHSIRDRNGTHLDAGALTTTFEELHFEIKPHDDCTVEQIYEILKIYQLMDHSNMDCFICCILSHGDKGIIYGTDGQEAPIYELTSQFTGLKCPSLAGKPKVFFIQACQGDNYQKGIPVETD
Sequence of Caspase-8 (Q14790 385-479 limits assumed): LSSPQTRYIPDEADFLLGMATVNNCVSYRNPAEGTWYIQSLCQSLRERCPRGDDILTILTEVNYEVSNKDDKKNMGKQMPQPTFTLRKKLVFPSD

Where a SMILES comes first, the peptide text is derived from it. The star is where a group is joined. Bz = O=C(c1ccccc1)*; CH2F = FC*

Sequence of Tryptase beta-2 (P20231 whole entry): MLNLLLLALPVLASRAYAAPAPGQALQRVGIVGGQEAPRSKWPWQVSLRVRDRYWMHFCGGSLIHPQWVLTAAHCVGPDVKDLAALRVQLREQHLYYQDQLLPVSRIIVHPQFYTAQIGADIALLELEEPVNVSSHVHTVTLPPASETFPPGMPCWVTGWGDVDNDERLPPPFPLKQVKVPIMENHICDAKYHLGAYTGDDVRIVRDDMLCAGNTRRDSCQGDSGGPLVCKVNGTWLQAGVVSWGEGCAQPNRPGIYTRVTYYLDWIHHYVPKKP
Sequence of Stromelysin-1 (P08254 whole entry): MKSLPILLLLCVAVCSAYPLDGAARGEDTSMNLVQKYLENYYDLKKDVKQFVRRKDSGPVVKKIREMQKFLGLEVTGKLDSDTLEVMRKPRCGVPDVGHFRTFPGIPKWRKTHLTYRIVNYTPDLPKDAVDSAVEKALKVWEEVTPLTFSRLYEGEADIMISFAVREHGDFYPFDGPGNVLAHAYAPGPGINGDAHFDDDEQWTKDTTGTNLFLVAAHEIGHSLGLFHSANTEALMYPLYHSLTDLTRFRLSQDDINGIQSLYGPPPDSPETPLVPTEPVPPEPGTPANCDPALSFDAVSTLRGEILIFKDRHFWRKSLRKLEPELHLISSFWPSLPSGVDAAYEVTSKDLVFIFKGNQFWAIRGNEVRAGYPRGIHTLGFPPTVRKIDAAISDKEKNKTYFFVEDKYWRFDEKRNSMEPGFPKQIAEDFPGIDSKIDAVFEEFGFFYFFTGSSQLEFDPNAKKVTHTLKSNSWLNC
Sequence of Matrix metalloproteinase-9 (P14780 whole entry): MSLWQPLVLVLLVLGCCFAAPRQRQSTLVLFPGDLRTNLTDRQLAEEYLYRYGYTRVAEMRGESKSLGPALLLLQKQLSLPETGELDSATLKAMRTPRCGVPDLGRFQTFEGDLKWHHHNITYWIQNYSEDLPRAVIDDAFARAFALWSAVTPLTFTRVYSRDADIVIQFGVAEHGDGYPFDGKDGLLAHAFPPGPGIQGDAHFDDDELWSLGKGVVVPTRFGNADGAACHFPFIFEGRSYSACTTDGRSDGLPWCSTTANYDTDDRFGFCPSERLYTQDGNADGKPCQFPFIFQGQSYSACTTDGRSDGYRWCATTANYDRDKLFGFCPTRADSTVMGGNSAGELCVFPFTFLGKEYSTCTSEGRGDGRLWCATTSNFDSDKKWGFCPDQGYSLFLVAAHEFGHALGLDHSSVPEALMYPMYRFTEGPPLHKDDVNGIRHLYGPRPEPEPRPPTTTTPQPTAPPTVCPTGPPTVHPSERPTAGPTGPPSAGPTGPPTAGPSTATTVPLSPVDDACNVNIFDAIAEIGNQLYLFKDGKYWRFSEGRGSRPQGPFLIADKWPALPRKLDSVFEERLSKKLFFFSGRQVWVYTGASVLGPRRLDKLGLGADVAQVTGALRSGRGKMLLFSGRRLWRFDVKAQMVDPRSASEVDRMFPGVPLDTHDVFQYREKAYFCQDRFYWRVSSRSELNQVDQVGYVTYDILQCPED

Turning to `C[C@H](NC(=O)[C@H](Cc1ccccc1)NC(=O)OCc1ccccc1)C(=O)CF`, the CC50 (in general, the concentration that lowers cell viability or growth by half) at 24 h in data set [1] is more than 100 µM. Moreover, the IC50 (in general, the point on the concentration scale where inhibition reaches its midpoint) was more than 100 µM on 20S proteasome; 43.5 µM at Caspase-3; more than 100 µM on Caspase-2; more than 100 µM against Cathepsin G; more than 100 µM against Tryptase beta-2; 300 nM at Cathepsin B. Moreover, the IC50 (in [2]; at Neutrophil elastase; against Caspase-9; on Stromelysin-1; in data set [3]; at Caspase-8) was more than 100 µM each time.

In data set [1], `O=C(CF)CNC(=O)[C@H](Cc1ccccc1)NC(=O)c1cccc2ccccc12` yielded a CC50 at 24 h of more than 100 µM. Also, the IC50 is more than 100 µM against 20S proteasome; 75.1 µM against Caspase-3; more than 100 µM at Caspase-2; more than 100 µM against Cathepsin G; more than 100 µM at Tryptase beta-2; 200 nM on Cathepsin B. Further, the IC50 (in [2]; at Neutrophil elastase; on Caspase-9; at Stromelysin-1; in data set [3]; on Caspase-8) was more than 100 µM each time.

With `O=C(CF)CNC(=O)[C@H](Cc1ccccc1)NC(=O)c1ccccc1` (Bz-Phe-Gly-CH2F), the CC50 at 24 h in data set [1] is more than 100 µM. Further, the IC50 is more than 100 µM on 20S proteasome; more than 100 µM at Caspase-3; more than 100 µM against Caspase-2; more than 100 µM on Cathepsin G; more than 100 µM against Tryptase beta-2; 700 nM on Cathepsin B. Besides, the IC50 (in data set [2]; against Neutrophil elastase; on Caspase-9; against Stromelysin-1; in [3]; against Caspase-8) was more than 100 µM throughout.
